Legend:
[1] = Tmax in human with normal renal function at 600 mg, po administered as single dose; type: ADME, organism-based; details: in vivo
Method in brief: (§1)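 Single oral dose. Plasma was frozen at –20°C. Assay by validated HPLC-MS/MS (LLOQ 10 ng/ml, calibration 10–5,000 ng/ml, m/z 243.0→127.1). Tmax was read directly from the concentration-time data, with noncompartmental analysis.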

[2] = Tmax in patient with mild renal impairment at 600 mg, po administered as single dose; type: ADME, organism-based; details: human, in vivo; method in brief: as §1
[3] = Elimination half life in patient with mild renal impairment at 600 mg, po administered as single dose; type: ADME, organism-based; details: human, in vivo, read-out: beta t1/2 (converted)
Method in brief: (§2)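 Half-lives came from noncompartmental analysis of plasma LC-MS/MS concentrations over 48 h after a single oral dose. Terminal and initial-decline t1/2 were calculated as 0.693/k, with each rate constant derived by stripping and linear regression.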

[4] = Plasma clearance in patient with mild renal impairment at 600 mg, po administered as single dose; type: ADME, organism-based; details: human
Method in brief: (§3)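 Apparent total oral plasma clearance (CL/F) = dose/AUC0-∞. AUC was obtained noncompartmentally from plasma LC-MS/MS concentrations sampled up to 48 h after a single oral dose.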

[5] = Cmax in patient with mild renal impairment at 600 mg, po administered as single dose; type: ADME, organism-based; set-up: dose 600 mg, route oral; details: human, in vivo
Method in brief: (§4)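 Plasma telbivudine after one oral dose, sampled predose through 48 h and quantified by validated LC-MS/MS (LLOQ 10 ng/ml, transition 243.0→127.1 m/z). Cmax was read directly from the observed concentration-time data.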

[6] = AUC (0 to infinity) in patient with moderate renal impairment at 400 mg, po administered as single dose; type: ADME, organism-based; set-up: dose 400 mg, time infinity, route oral; details: human, plasma
Method in brief: (§5)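 Single oral telbivudine dose. Heparinized blood was drawn predose and up to 48 h postdose, with extra paired dialyzer samples for predialysis dosing. Plasma was stored at –20°C and assayed by validated HPLC-MS/MS (LLOQ 10 ng/ml, range 10–5,000 ng/ml). Noncompartmental analysis: AUC0-t by linear trapezoidal rule to last measurable concentration; AUC0-∞ = AUC0-t + Ct/kel.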

[7] = Renal clearance in human with normal renal function at 600 mg, po administered as single dose; type: ADME, organism-based, Kidney; details: in vivo, read-out: CL_renal (converted)
Method in brief: (§6)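 Renal clearance = Au0-t/AUC0-t, where Au0-t is the cumulative unchanged drug in urine collected over 0–48 h. Plasma and urine were assayed by validated HPLC-MS/MS after a single oral dose.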

[8] = AUC (0 to t) in human with normal renal function at 600 mg, po administered as single dose; type: ADME, organism-based; details: plasma; method in brief: as §5
[9] = Cmax in human with normal renal function at 600 mg, po administered as single dose; type: ADME, organism-based; set-up: dose 600 mg, route oral; details: in vivo; method in brief: as §4
[10] = AUC (0 to infinity) in patient with end-stage renal disease at 200 mg, po administered as two single doses 2 hrs before dialysis separated by 1 week washout period; type: ADME, organism-based; set-up: dose 200 mg, route oral, time infinity; details: human, plasma; method in brief: as §5
[11] = Cmax in patient with moderate renal impairment at 400 mg, po administered as single dose; type: ADME, organism-based; set-up: dose 400 mg, route oral; details: human, in vivo; method in brief: as §4
[12] = AUC (0 to t) in patient with end-stage renal disease at 200 mg, po administered as two single doses within 2 hrs of after completion of dialysis separated by 1 week washout period; type: ADME, organism-based; details: human, plasma; method in brief: as §5
[13] = AUC (0 to infinity) in patient with end-stage renal disease at 200 mg, po administered as two single doses within 2 hrs of after completion of dialysis separated by 1 week washout period; type: ADME, organism-based; set-up: dose 200 mg, time infinity, route oral; details: human, plasma; method in brief: as §5
[14] = Cmax in patient with severe renal impairment at 200 mg, po administered as single dose; type: ADME, organism-based; set-up: dose 200 mg, route oral; details: human, in vivo; method in brief: as §4
[15] = Initial decline half life in patient with end-stage renal disease at 200 mg, po administered as two single doses within 2 hrs of after completion of dialysis separated by 1 week washout period; type: ADME, organism-based; details: human, in vivo, read-out: alphat1/2 (converted); method in brief: as §2
[16] = Tmax in patient with moderate renal impairment at 400 mg, po administered as single dose; type: ADME, organism-based; details: human, in vivo; method in brief: as §1
[17] = Plasma clearance in patient with end-stage renal disease at 200 mg, po administered as two single doses within 2 hrs of after completion of dialysis separated by 1 week washout period; type: ADME, organism-based; details: human; method in brief: as §3
[18] = Mean cumulative urine excretion level in patient with mild renal impairment at 600 mg, po administered as single dose; type: ADME, organism-based; details: human, read-out: Activity
Method in brief: (§7)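 Urine collected at –2 to 0 h predose and at 0–4, 4–8, 8–12, 12–24 and 24–48 h after a single oral dose. Unchanged telbivudine measured by validated HPLC-MS/MS (LLOQ 30 ng/ml, calibration 30–5,000 ng/ml), and amounts were summed cumulatively.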

[19] = Tmax in patient with end-stage renal disease at 200 mg, po administered as two single doses 2 hrs before dialysis separated by 1 week washout period; type: ADME, organism-based; details: human, in vivo
Method in brief: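 ESRD subjects dosed orally before dialysis, with a 3.5–4 h hemodialysis session starting 2 h post-dose. Blood was drawn predose and at 0.5, 0.75, 1, 2, 3.75–4, 5.5–6, 8, 12, 16, 20, 24, 28, 32, 36 and 48 h. Paired pre/postdialyzer samples were taken at the dialysis time points. Plasma telbivudine by HPLC-MS/MS. Tmax taken directly from the observed data.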

[20] = Elimination half life in patient with severe renal impairment at 200 mg, po administered as single dose; type: ADME, organism-based; details: human, in vivo, read-out: beta t1/2 (converted); method in brief: as §2
[21] = Mean cumulative urine excretion level in patient with moderate renal impairment at 400 mg, po administered as single dose; type: ADME, organism-based; details: human, read-out: Activity; method in brief: as §7
[22] = Tmax in patient with severe renal impairment at 200 mg, po administered as single dose; type: ADME, organism-based; details: human, in vivo; method in brief: as §1
[23] = Plasma clearance in patient with end-stage renal disease at 200 mg, po administered as two single doses 2 hrs before dialysis separated by 1 week washout period; type: ADME, organism-based; details: human; method in brief: as §3
Hepatitis B virus = test: Antiviral activity against HBV in HBeAg-positive patient with chronic viral infection assessed as log reduction of serum viral DNA copies/ml at 60 mg/day after 6 to 12 weeks; type: functional
[24] = Elimination half life in patient with end-stage renal disease at 200 mg, po administered as two single doses 2 hrs before dialysis separated by 1 week washout period; type: ADME, organism-based; details: human, in vivo, read-out: beta t1/2 (converted); method in brief: as §2
[25] = Terminal half life in healthy human at 200 to 800 mg/day administered as single dose; type: ADME, organism-based; details: in vivo, read-out: beta t1/2 (converted)
[26] = Oral bioavailability in human with normal renal function; type: ADME, organism-based; details: in vivo
[27] = Renal clearance in patient with moderate renal impairment at 400 mg, po administered as single dose; type: ADME, organism-based, Kidney; details: human, in vivo, read-out: CL_renal (converted); method in brief: as §6
[28] = Mean cumulative urine excretion level in patient with severe renal impairment at 200 mg, po administered as single dose; type: ADME, organism-based; details: human, read-out: Activity; method in brief: as §7

`Cc1cn([C@@H]2C[C@@H](O)[C@H](CO)O2)c(=O)[nH]c1=O` [TELBIVUDINE] showed a Tmax [1] of 4 h, a Tmax [2] of 4 h and a half-life [3] of 1600 min. It also gave a CL/F [4] of 345 mL/min, a Cmax [5] of 3200 ng/mL and an AUC(0-inf) [6] of 36000 ng·h/mL. The CL renal [7] was 127 mL/min, the AUC(0-t) [8] was 26500 ng·h/mL and the Cmax [9] was 3400 ng/mL. The AUC(0-inf) [10] was 43400 ng·h/mL, the Cmax [11] was 2800 ng/mL and the AUC(0-t) [12] was 41800 ng·h/mL. It also gave an AUC(0-inf) [13] of 67400 ng·h/mL, a Cmax [14] of 1600 ng/mL and a half-life [15] of 292 min. For the same compound, the Tmax [16] was 4 h, the CL/F [17] was 60 mL/min and the dose excreted [18] was 23.6%. For the same compound, the Tmax [19] was 8 h, the half-life [20] was 1970 min and the dose excreted [21] was 19.8%. It also gave a Tmax [22] of 4 h, a CL/F [23] of 81.7 mL/min and an Activity (Hepatitis B virus) of 6 mL⁻¹. For the same compound, the half-life [24] was 2110 min, the half-life [25] was 2400 min and the bioavailability [26] was 52%. The CL renal [27] was 43.3 mL/min and the dose excreted [28] was 8%.
